These results are taken from ChEMBL document CHEMBL1153228, “Synthesis and in vivo evaluation of bicyclic gababutins” (Bioorg Med Chem Lett, 2010).

Structures are written as SMILES. Activity calls are given as the source filed them. No cut-off for these calls is given here. Bounds are passed on as bounds.

Data set [1] addresses Voltage-dependent calcium channel alpha2delta subunit (Sus scrofa, UniProt O77773). The data set is described as follows: Displacement of [3H]gabapentin from calcium channel alpha2delta in pig cerebral cortex membrane after 30 mins. Type of data set: cell membranes. (In general: Loss of bound radioactivity is the signal in a displacement assay; it reports binding, not function.)

Data set [2] in a line: Inhibition of L-type amino acid transporter expressed in CHO cells assessed as inhibition of [3H]leucine uptake. Type of data set: cell-based.
Data set [3] concerns Rattus norvegicus. The data set is described as follows: Analgesic activity in intrathecally dosed rat chronic constriction injury weight model assessed as inhibition of pain effect. Type of data set: functional, organism-based. In short, it runs like this: (§1)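 Rat sciatic-nerve chronic constriction model: loose ligatures placed around the sciatic nerve produce hypersensitivity in one hind paw. Weight borne on each hind paw is measured, and the read-out is the difference between the ipsilateral (affected) and contralateral (unaffected) paw.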

Data set [4] is described as follows: Elimination half life in rat. The format is ADME, organism-based. As to conditions: in vivo.
Data set [5] is described as follows: Clearance in rat. Particulars: in vivo. Type of data set: ADME, organism-based.
In data set [6] the test system is Rattus norvegicus. The experiment in a line: Analgesic activity in rat chronic constriction injury weight model assessed as inhibition of pain effect at 3 to 10 mg/kg, po. The format is functional, organism-based. In short, it runs like this:
as §1

The nature of data set [7]: Lipophilicity, log D at pH 7.4. The format is physicochemical. Particulars: buffer.
A short description of data set [8]: Bioavailability in rat. The format is ADME, organism-based. Particulars: in vivo.

Voltage-dependent calcium channel alpha2delta subunit, sequence (O77773 whole entry): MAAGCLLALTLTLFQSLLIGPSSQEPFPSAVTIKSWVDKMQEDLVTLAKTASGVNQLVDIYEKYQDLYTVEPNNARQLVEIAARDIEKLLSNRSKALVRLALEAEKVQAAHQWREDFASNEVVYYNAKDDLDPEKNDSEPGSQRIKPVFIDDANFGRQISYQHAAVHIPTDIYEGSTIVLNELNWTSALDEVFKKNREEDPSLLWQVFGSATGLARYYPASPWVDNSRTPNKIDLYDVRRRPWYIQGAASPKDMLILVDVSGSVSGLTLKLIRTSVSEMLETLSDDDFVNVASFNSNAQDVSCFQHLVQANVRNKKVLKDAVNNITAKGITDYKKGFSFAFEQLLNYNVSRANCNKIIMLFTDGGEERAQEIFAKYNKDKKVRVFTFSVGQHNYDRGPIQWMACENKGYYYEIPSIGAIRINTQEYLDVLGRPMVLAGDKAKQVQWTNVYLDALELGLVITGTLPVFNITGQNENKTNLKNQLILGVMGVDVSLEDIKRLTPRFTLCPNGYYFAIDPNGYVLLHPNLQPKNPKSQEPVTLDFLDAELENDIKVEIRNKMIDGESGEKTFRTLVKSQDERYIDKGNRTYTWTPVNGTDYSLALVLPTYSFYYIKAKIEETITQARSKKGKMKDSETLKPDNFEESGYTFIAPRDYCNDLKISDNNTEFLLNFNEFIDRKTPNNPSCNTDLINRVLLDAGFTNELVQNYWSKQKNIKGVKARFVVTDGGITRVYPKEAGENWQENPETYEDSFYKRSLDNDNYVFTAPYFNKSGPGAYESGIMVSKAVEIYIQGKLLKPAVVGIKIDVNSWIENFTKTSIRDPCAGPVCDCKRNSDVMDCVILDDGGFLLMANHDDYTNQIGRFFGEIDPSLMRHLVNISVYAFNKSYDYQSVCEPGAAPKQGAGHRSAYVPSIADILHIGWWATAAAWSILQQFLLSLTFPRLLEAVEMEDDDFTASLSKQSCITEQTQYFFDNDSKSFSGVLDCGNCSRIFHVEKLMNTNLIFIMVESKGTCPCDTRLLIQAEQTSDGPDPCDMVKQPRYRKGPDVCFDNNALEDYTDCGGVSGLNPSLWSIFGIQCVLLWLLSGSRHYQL

Regarding `NCC1(CC(=O)O)CC2CCCC2C1` (racemic), the IC50 in data set [1] is more than 10 µM. Still for that read-out and setting: for `NC[C@]1(CC(=O)O)C[C@H]2CCCC[C@H]2C1` the value was 0.72 µM. In the case of `C[C@H]1CC(CN)(CC(=O)O)C[C@@H]1C` (relative stereo) [ATAGABALIN], the results for the IC50 in data set [1] and in data set [2] were 0.022 µM and 10 µM, respectively. With `NC[C@@]1(CC(=O)O)CC2CCCC21` (mixture of isomers), in data set [1], the IC50 was determined as 2.8 µM. The same measure, in the same setting: for `NC[C@@]1(CC(=O)O)C[C@H]2CCCC[C@H]2C1` the value was more than 10 µM; for `NC[C@]1(CC(=O)O)C[C@H]2CCC[C@H]2C1`, 2.6 µM. For `C[C@@H]1C[C@@](CN)(CC(=O)O)C[C@@H]1C`, the IC50 in data set [1] was determined as 0.107 µM; in data set [2] it was 7 µM.

For the molecule `NC[C@@]1(CC(=O)O)C[C@@H]2CCC[C@@H]21`, the IC50 in data set [1] was 0.019 µM; in data set [2] it was 6930 µM. In addition, in data set [3], the outcome was Active.

On to `NC[C@]1(CC(=O)O)CCC2CCCC21` (mixture of isomers), for which the IC50 in data set [1] turned out to be 7.18 µM.

As for `NCC1(CC(=O)O)CC2CCCCC2C1` (racemic), the 50% inhibitory concentration (IC50) in data set [1] was more than 10 µM. Still for that read-out and setting: for `NC[C@@]1(CC(=O)O)CC2CCCCC21` (mixture of isomers) the value was 3.09 µM.

`NC[C@]1(CC(=O)O)C[C@H]2CCC[C@H]21` showed a half-life in data set [4] of 2.3 h. Moreover, the IC50 in data set [1] was 0.046 µM; in data set [2], more than 10000 µM. This molecule yielded a clearance in data set [5] of 4.5 mL/min/kg. In data set [6], the result was Active. For the same molecule, the logD in data set [7] is -1. Moreover, the bioavailability in data set [8] is 100%. As to `NC[C@]1(CC(=O)O)C[C@H]2CC[C@H]2C1`, in data set [4], the half-life was 2.4 h. The results for the IC50 in data set [1] and in data set [2] were 0.038 µM and 38 µM, respectively. The clearance in data set [5] was 4.3 mL/min/kg. Besides, the result in data set [6] was Active. The molecule further came in with a logD in data set [7] of -1. The bioavailability in data set [8] came to 84%. On to `NC[C@@]1(CC(=O)O)C[C@H]2CC[C@H]2C1`, for which the IC50 in data set [1] was 0.332 µM. As to `NC[C@]1(CC(=O)O)CC2CCCC21` (mixture of isomers), the IC50 in data set [1] is 0.025 µM. Turning to `NCC1(CC(=O)O)CC2CCC2C1` (racemic), the IC50 in data set [1] came out at 2.9 µM.

Take `NC[C@]1(CC(=O)O)CC2CCCCC21` (mixture of isomers): in data set [1], the IC50 stood at 0.6 µM. Turning to `NC[C@@]1(CC(=O)O)C[C@H]2CCC[C@H]2C1`, the IC50 in data set [1] was more than 10 µM.

For orientation: IC50 means the midpoint of a concentration-inhibition curve. The term half-life denotes how long it takes for the measured level to halve. Lower therefore signals rapid decline. In general, clearance refers to the volume of plasma or blood freed of the substance per unit of time. By logD is commonly meant lipophilicity at a set pH, counting ionised and neutral species. Usually bioavailability stands for dose-corrected exposure relative to a reference, in per cent. Higher therefore signals much systemic uptake.
